In ChEMBL document CHEMBL5126632, “Balancing Affinity, Selectivity, and Cytotoxicity of Hydrazone-Based G-Quadruplex Ligands for Activation of Interferon β Genes in Cancer Cells” (J Med Chem, 2022):

Assays:
Quadruplex DNA [1] = test: Stabilization of human Tel26 G4 quadruplex DNA assessed as thermal stability by measuring difference in melting temperature t1/2 by circular dichroism spectroscopy; format: nucleic-acid assay
Quadruplex DNA [2] = test: Stabilization of c-kit1 G4 quadruplex d(DNA AGGGAGGGCGCTGGGAGGAGGG) DNA (unknown origin) assessed as thermal stability by measuring difference in melting temperature t1/2 by circular dichroism spectroscopy (reference value: 54 +/- 0.5 degC); format: nucleic-acid assay
Quadruplex DNA [3] = test: Stabilization of c-kit2 G4 quadruplex d(CGGGCGGGCGCTAGGGAGGGT) DNA (unknown origin) assessed as thermal stability by measuring difference in melting temperature t1/2 by circular dichroism spectroscopy (reference value: 61.5 +/- 0.5 degC); format: nucleic-acid assay
Quadruplex DNA [4] = test: Stabilization of c-myc G4 quadruplex d(TTAGGGTTAGGGTTAGGGTTAGGGTT) DNA (unknown origin) assessed as thermal stability by measuring difference in melting temperature t1/2 by circular dichroism spectroscopy (reference value: 72 +/- 0.5 degC); format: nucleic-acid assay
[5] = Stabilization of d(CGC GAA TTC GCG TIT CGC GAA TTC GCG) DNA hairpin (unknown origin) assessed as thermal stability by measuring difference in melting temperature t1/2 by circular dichroism spectroscopy (reference value: 75.4 +/- 0.2 degC)
In short: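 CD melting of 15 μM annealed hairpin duplex in 5 mM K phosphate pH 7.0 with 20 mM KCl, with or without ligand at 2 molar equiv added to the folded DNA. The signal was followed at 252 nm from 20 to 100 °C at 1 °C/min, with T1/2 taken from a curve fit. ΔT1/2 is relative to DNA alone; duplicate runs, averaged.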

[6] = Cytotoxicity against mouse MNMCA1 cells assessed as cell survival preincubated for 24 hrs with compound further incubated for 48 hrs in drug free medium by MTT assay; format: functional, cell-based
In short: (§1)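 Exponentially growing cells seeded and treated 24 h after seeding with increasing concentrations for 24 h. Cells then recovered 48 h in drug-free medium. MTT added for 1 h at 37 °C, formazan dissolved in DMSO, absorbance read at 540 nm. IC50 from linear regression. Means ± SEM of two independent experiments in triplicate.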

[7] = Stabilization of F-c-kit1-T (unknown origin) assessed as difference in melting temperature t1/2 in presence of d(CGC GAA TTC GCG TIT CGC GAA TTC GCG) DNA hairpin (unknown origin) measured at 1:15 G4 to hairpin DNA ratio by FRET assay
In short: (§2)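 FRET melting of 0.2 μM prefolded FAM/TAMRA dual-labelled c-kit1 G4 in 5 mM K phosphate pH 7.0 with 20 mM KCl. Ligand was added at 2 molar equiv, with unlabelled hairpin competitor at 3 or 10 μM final (15 or 50 equiv relative to G4). FAM emission was read at 520 nm (excitation 492 nm) while heating at 0.2 °C/min over 15–90 °C. ΔT1/2 is relative to no ligand; at least duplicate, averaged.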

[8] = Stabilization of F-c-kit1-T (unknown origin) assessed as difference in melting temperature t1/2 in presence of d(CGC GAA TTC GCG TIT CGC GAA TTC GCG) DNA hairpin (unknown origin) measured at 1:50 G4 to hairpin DNA ratio by FRET assay; in short: as §2
Quadruplex DNA [9] = test: Stabilization of F-c-kit1-T quadruplex DNA (unknown origin) by measuring difference in melting temperature t1/2 by FRET assay; format: nucleic-acid assay
In short: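 FRET melting of 0.2 μM prefolded FAM/TAMRA-labelled c-kit1 in 5 mM potassium phosphate pH 7.0 with 20 mM KCl, with ligand at 2 molar equiv. Unlabelled hairpin competitor added at 3 or 10 μM (15 or 50 equiv). FAM emission at 520 nm (excitation 492 nm) followed from 15 to 90 °C at 0.2 °C/min. ΔT1/2 versus no ligand. At least duplicate.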

Quadruplex DNA [10] = test: Displacement of thiazole orange from c-kit1 G4 quadruplex d(DNA AGGGAGGGCGCTGGGAGGAGGG) DNA (unknown origin) assessed as relative affinity by fluorescent intercalator displacement assay; format: nucleic-acid assay
In short: (§3)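 G4 DNA at 0.25 μM with 0.5 μM thiazole orange in 5 mM potassium phosphate pH 7.0 containing 20 mM KCl (LiCl for c-myc), 20 °C. Ligand titrated from 0.5 to 20 molar equiv with 3 min equilibration per addition. Excitation 485 nm, emission 500–650 nm. %displacement = 100 − (F/F0×100); DC50 is the concentration displacing 50% TO. Duplicate titrations.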

Quadruplex DNA [11] = test: Displacement of thiazole orange from c-kit2 G4 quadruplex d(CGGGCGGGCGCTAGGGAGGGT) DNA (unknown origin) assessed as relative affinity by fluorescent intercalator displacement assay; format: nucleic-acid assay; in short: as §3
Quadruplex DNA [12] = test: Displacement of thiazole orange from c-myc G4 quadruplex d(TTAGGGTTAGGGTTAGGGTTAGGGTT) DNA (unknown origin) assessed as relative affinity by fluorescent intercalator displacement assay; format: nucleic-acid assay; in short: as §3
Quadruplex DNA [13] = test: Binding affinity to c-kit1 G4 quadruplex d(DNA AGGGAGGGCGCTGGGAGGAGGG) DNA (unknown origin) assessed as dissociation constant by Microscale thermophoresis analysis; format: nucleic-acid assay
In short: (§4)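 MST with Cy5.5-labelled G4 oligonucleotide held at 20 nM, folded in 5 mM potassium phosphate pH 7.0 with 20 mM KCl plus 0.1% Tween. Ligand in 1:2 serial dilution mixed 1:1 with DNA, 20% DMSO final. Kd taken from binding curves.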

Quadruplex DNA [14] = test: Binding affinity to c-kit2 G4 quadruplex d(CGGGCGGGCGCTAGGGAGGGT) DNA (unknown origin) assessed as dissociation constant by Microscale thermophoresis analysis; format: nucleic-acid assay; in short: as §4
U2OS [15] = test: Cytotoxicity against human U2OS cells assessed as cell survival preincubated for 24 hrs with compound further incubated for 48 hrs in drug free medium by MTT assay; format: functional, cell-based; in short: as §1
Quadruplex DNA [16] = test: Stabilization of G4 quadruplex DNA in human U2OS cells assessed as BG4 foci formation by measuring fold increase in G4 structure at 10 uM by immunofluorescence microscopy; format: cell-based
In short: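 U2OS cells on coverslips treated for […]. Fixed in methanol/acetic acid 3:1, permeabilized with 0.1% Triton X-100, blocked in 2% milk. Stained with 0.5 μg BG4 for 2 h, then anti-FLAG and Alexa Fluor 488 secondary. Signal quantified as fold over untreated.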

U2OS [17] = test: Induction of DNA damage in human U2OS cells assessed as increase in gammaH2AX phosphorylation at S139 incubated for 24 hrs by immunofluorescence microscopy; format: functional, cell-based; conditions: read-out: IC50 (the source's name)
In short: (§5)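 U2OS cells treated 24 h. Fixed with 4% formaldehyde, permeabilized with 0.5% Triton X-100, blocked with 8% BSA, stained with anti-γH2AX (1:500) and Alexa Fluor 594 secondary, DAPI counterstain. Fluorescence microscopy signal quantified as fold over untreated.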

U2OS [18] = test: Induction of DNA damage in human U2OS cells assessed as fold increase in gammaH2AX phosphorylation at […] by measuring fold change at 10 uM incubated for 24 hrs by immunofluorescence microscopy; format: functional; in short: as §5
[19] = Genotoxicity in mouse MNMCA1 cells assessed as induction of micronuclei formation measured after 24 hrs by DAPI staining based analysis; format: toxicity, cell-based; conditions: mnmca1, 24 h
Quadruplex DNA [20] = test: Binding affinity toc-myc G4 quadruplex d(TTAGGGTTAGGGTTAGGGTTAGGGTT) DNA (unknown origin) assessed as dissociation constant by Microscale thermophoresis analysis; format: nucleic-acid assay; in short: as §4

SMILES | ΔTm (Quadruplex DNA [1]) | ΔTm (Quadruplex DNA [2]) | ΔTm (Quadruplex DNA [3]) | ΔTm (Quadruplex DNA [4]) | ΔTm [5] | also measured
Cc1ccc(-c2nc3n(ccc4nc(-c5ccc(C)cc5)c(/C=N/NC(=N)N)n43)c2/C=N/NC(=N)N)cc1 | 5.5 °C | 18.5 °C | > 30 °C | 15.6 °C | 4.1 °C | –
N=C(N)N/N=C/c1c(-c2ccc(Cl)cc2)nc2n1ccc1nc(-c3ccccc3)c(/C=N/NC(=N)N)n12 | 8.3 °C | 20.1 °C | > 30 °C | 14.3 °C | 2.6 °C | –
Cc1ccc(-c2nc3ccn4c(/C=N/NC5=NCCN5)c(-c5ccccc5)nc4n3c2/C=N/NC2=NCCN2)cc1 | 5.3 °C | 15.2 °C | > 30 °C | 9.1 °C | 1.1 °C | IC50 [6]: 28600 nM; ΔTm [7]: 21.4 °C; ΔTm [8]: 20.2 °C; ΔTm (Quadruplex DNA [9]): 22.4 °C; IC50 (Quadruplex DNA [10]): 1300 nM; IC50 (Quadruplex DNA [11]): 1200 nM; IC50 (Quadruplex DNA [12]): 1300 nM; Kd (Quadruplex DNA [13]): 120 nM; Kd (Quadruplex DNA [14]): 130 nM; IC50 (U2OS [15]): 108000 nM; fold change (FC) (Quadruplex DNA [16]): 2.4; EC50 (U2OS [17]): 100000 nM; fold change (FC) (U2OS [18]): 1.45; fold change (FC) [19]: 0.4
Cc1ccc(-c2nc3n(ccc4nc(-c5ccccc5)c(/C=N/NC(=N)N)n43)c2C=O)cc1 | 3.8 °C | 6.6 °C | 20.8 °C | 3.1 °C | 1.2 °C | –
Cc1ccc(-c2nc3n(ccc4nc(-c5ccc(C)cc5)c(/C=N/NC5=NCCN5)n43)c2/C=N/NC2=NCCN2)cc1 | 4.5 °C | 17.1 °C | 26.5 °C | 8.5 °C | 2.4 °C | –
Clc1ccc(-c2nc3n(ccc4nc(-c5ccccc5)c(/C=N/NC5=NCCN5)n43)c2/C=N/NC2=NCCN2)cc1 | 6.6 °C | 17.7 °C | 19.2 °C | 10.6 °C | 1.2 °C | ΔTm [7]: 24.8 °C; ΔTm [8]: 23.8 °C; ΔTm (Quadruplex DNA [9]): 26.6 °C; IC50 (Quadruplex DNA [10]): 1200 nM; IC50 (Quadruplex DNA [11]): 1400 nM; IC50 (Quadruplex DNA [12]): 1300 nM; Kd (Quadruplex DNA [13]): 70 nM; Kd (Quadruplex DNA [14]): 500 nM; Kd (Quadruplex DNA [20]): 1200 nM
Cc1ccc(-c2nc3n(ccc4nc(-c5ccccc5)c(/C=N/NC(=N)N)n43)c2/C=N/NC(=N)N)cc1 | 6.3 °C | 25.2 °C | > 30 °C | 16.9 °C | 3.2 °C | –
Cc1ccc(-c2nc3n(ccc4nc(-c5ccc(C)cc5)c(/C=N/NC(=N)N)n43)c2C=O)cc1 | 2.1 °C | 6.1 °C | 16.2 °C | 4.6 °C | 2.3 °C | –
N=C(N)N/N=C/c1c(-c2ccsc2)nc2ccn3c(C=O)c(-c4ccsc4)nc3n12 | 4.8 °C | 16.1 °C | 25.2 °C | 9.1 °C | 2.7 °C | –
N=C(N)N/N=C/c1c(-c2ccccc2)nc2n1ccc1nc(-c3ccc(Cl)cc3)c(/C=N/NC(=N)N)n12 | 5 °C | 21.4 °C | > 30 °C | 17.6 °C | 2.3 °C | –
Cc1ccc(-c2nc3n(ccc4nc(-c5ccc(C)cc5)c(/C=N/NC5=NCCN5)n43)c2C=O)cc1 | 1.3 °C | 3.8 °C | 6.8 °C | 1.5 °C | 0 °C | –
Clc1ccc(-c2nc3n(ccc4nc(-c5ccc(Cl)cc5)c(/C=N/NC5=NCCN5)n43)c2/C=N/NC2=NCCN2)cc1 | 3.3 °C | 9.6 °C | 13.7 °C | 5.5 °C | 3.5 °C | –
N=C(N)N/N=C/c1c(-c2ccc(Cl)cc2)nc2n1ccc1nc(-c3ccc(Cl)cc3)c(/C=N/NC(=N)N)n12 | 4.1 °C | 11.1 °C | > 30 °C | 11.4 °C | 2.9 °C | –
C(=N\NC1=NCCN1)/c1c(-c2ccsc2)nc2n1ccc1nc(-c3ccsc3)c(/C=N/NC3=NCCN3)n12 | 3.8 °C | 10.3 °C | 14.9 °C | 4.7 °C | 2 °C | –
Cc1ccc(-c2nc3n(ccc4nc(-c5ccccc5)c(/C=N/NC5=NCCN5)n43)c2/C=N/NC2=NCCN2)cc1 | 6.2 °C | 21.4 °C | > 30 °C | 13.1 °C | 2.2 °C | –
NCCOc1cc(C(=O)Nc2cc(OCCN)c3ccccc3n2)nc(C(=O)Nc2cc(OCCN)c3ccccc3n2)c1 [PYRIDOSTATIN] | – | – | – | – | – | IC50 [6]: 27000 nM
